The values that follow come from ChEMBL document CHEMBL5506026, “New Improved cGMP Analogues to Target Rod Photoreceptor Degeneration” (J Med Chem, 2024).

Molecules are shown by their SMILES. Active and inactive are the calls of the source. The calls are words filed in the database; no cut-off is given here.

Series [1] relates to 661W-A11. Put plainly: Neuroprotective activity against zaprinast induced mouse 661W-A11 cells assessed as increase in cell viability at 50 uM preincubated for 2 hrs followed by zaprinast addition at 200 uM and measured after 48 hrs by MTT assay. In kind it is functional, cell-based. Conditions: time 50.0 hrs. Put shortly: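 661W-A11 cells seeded 6000/well; 24 h later pretreated 2 h with 50 µM compound, then 200 µM zaprinast 48 h with compound present. MTT 1 mg/mL for 90 min at 37 °C, formazan in isopropanol, OD 570 nm. Viability normalized to matched vehicle (H2O or DMSO) set at 100%. ≥3 biological replicates, mean ± SD.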

The subject of series [2] is 661W-A11. Briefly: Neuroprotective activity against zaprinast induced mouse 661W-A11 cells assessed as reduction in cell death at 50 uM preincubated for 2 hrs followed by zaprinast addition at 200 uM and measured after 48 hrs by TUNEL assay. In kind it is functional, cell-based. Conditions: time 50.0 hrs. Put shortly: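 661W-A11 cells seeded 20,000/well; 2 h pretreatment with 50 µM compound, then 200 µM zaprinast 48 h. Fixed in 2% paraformaldehyde, permeabilized in citrate/0.1% Triton X-100 on ice, TUNEL (TMR red) 30 min at 37 °C, DAPI counterstain, fluorescence microscopy. Death = TUNEL+ cells/DAPI+ cells. ≥3 biological replicates, mean ± SD.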

Series [3] concerns Primary photoreceptor cell. Briefly: Neuroprotective activity in rd1 mouse Primary photoreceptor cells harboring loss of function mutation in Pde6b gene assessed as reduction in cell death at 50 uM administered at day 10 of differentiation and measured after 24 hrs by TUNEL assay. It is filed as functional, cell-based. An outline of the steps: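 Neurosphere-derived retinal stem cells from rd1 mouse eyes differentiated in vitro into photoreceptors. 50 µM compound or vehicle added on day 10; TUNEL on day 11 (24 h exposure), scored as TUNEL+/DAPI+ nuclei by fluorescence microscopy. ≥3 biological replicates, mean ± SD.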

A short description of series [4]: Neuroprotective activity against zaprinast induced mouse 661W-A11 cells assessed as increase in cell viability at 1 to 1000 uM preincubated for 2 hrs followed by zaprinast addition at 200 uM and measured after 48 hrs by MTT assay relative to control. In kind it is functional. As to conditions: dose 1-1000 µM, time 50 hrs. An outline of the steps: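 661W-A11 rod-like cells (DMEM 1 mg/mL glucose, 10% FBS, 37 °C, 5% CO2) seeded 6000/well; next day pretreated 2 h with 1 µM–1 mM compound, then 200 µM zaprinast 48 h with compound present. MTT 1 mg/mL, 90 min at 37 °C, formazan in isopropanol, OD 570 nm. EC50 from dose–response curve; ≥3 biological replicates, mean ± SEM.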

Series [5] can be described thus: Cytotoxicity against mouse 661W-A11 cells assessed as reduction in cell viability at 1 to 1000 uM incubated for 48 hrs by MTT assay. In kind it is toxicity, cell-based. Conditions: 661w-a11, 48 h, dose 1-1000 µM. Put shortly: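 661W-A11 rod-like mouse photoreceptor line (1 mg/mL glucose DMEM, 10% FBS, 37 °C, 5% CO2), seeded 6000 cells/well; next day exposed to scaling concentrations (1 μM to 1 mM) for 48 h in H2O or DMSO vehicle, matched vehicle controls. MTT 1 mg/mL, 90 min at 37 °C; formazan dissolved in isopropanol, OD 570 nm; untreated cells set as 100% viability; at least three biological replicates.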

As to `O=c1c2nc(Br)n([C@@H]3O[C@@H]4COP(=O)(O)O[C@H]4[C@H]3O)c2nc2[nH]c(-c3ccccc3)cn12`, the outcome with 661W-A11 [1] and with 661W-A11 [2] was inactive.

On to `CCN(CC)CC.O=c1c2nc(Br)n([C@@H]3O[C@@H]4CO[P@](O)(=S)O[C@H]4[C@H]3O)c2nc2[nH]c(-c3ccccc3)cn12`, for which the result (in the series with 661W-A11 [1]; in the series with 661W-A11 [2]; in series [3]) was Active. The Activity result in series [4] is “<=70%”.

Take `CCN(CC)CC.O=c1c2nc(Br)n([C@@H]3O[C@@H]4COP(=S)(S)O[C@H]4[C@H]3O)c2nc2[nH]c(-c3ccccc3)cn12` (some centres undefined): the result (with 661W-A11 [1]; with 661W-A11 [2]; in series [3]) was Active. Further, in series [5], the Activity entry is listed as “Non-Toxic”.

As for `O=c1c2nc(Br)n([C@@H]3O[C@@H]4CO[P@@]([O-])(=S)O[C@H]4[C@H]3O)c2nc2[nH]c(-c3ccccc3)cn12.[Na+]`, the result (with 661W-A11 [1]; in the series with 661W-A11 [2]; in series [3]) was Active. Moreover, in series [4], the Activity result is reported as “<=70%”.
